Experimental data: ChEMBL document CHEMBL1155883, “5-Alkyl-6-benzyl-2-(2-oxo-2-phenylethylsulfanyl)pyrimidin-4(3H)-ones, a series of anti-HIV-1 agents of the dihydro-alkoxy-benzyl-oxopyrimidine family with peculiar structure-activity relationship profile” (J Med Chem, 2008)

How the values were obtained:
[1] = tested on: Human immunodeficiency virus 1; test: Antiviral activity against HIV1 NL4-3 in human MT4 cells assessed as inhibition of virus-induced cytopathogenicity by MTT assay; format: functional, organism-based; settings: Human immunodeficiency virus 1, NL4-3, MT4
Method in brief: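 MT-4 lymphoid cells infected with wild-type HIV-1 NL4-3 in the presence of a range of compound concentrations. Viable cells were counted by MTT colorimetric read-out at day 5 post-infection. EC50 is the concentration giving 50% protection from virus-induced cytopathic effect. Means ± SD from at least two or three experiments.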

[2] = Cytotoxicity against human MT4 cells by MTT assay; format: cell-based
Method in brief: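 Mock-infected MT-4 cells were exposed to a range of compound concentrations. Viability was read by MTT at day 5. CC50 is the concentration that kills 50% of uninfected cells. The top concentration was limited by compound precipitation in culture medium. Means ± SD from at least two or three experiments.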

[3] = Selectivity index, ratio of CC50 for human MT4 cells to EC50 for HIV1 NL4-3; format: toxicity, cell-based; settings: read-out: Ratio CC50/EC50
Method in brief: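 Computed as CC50/EC50. CC50 comes from MTT viability of mock-infected MT-4 cells and EC50 from MTT protection of NL4-3-infected MT-4 cells, both read at day 5.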

[4] = tested on: Human immunodeficiency virus 1; test: Antiviral activity against HIV1 isolates with reverse transcriptase K103N mutation in human MT4 cells assessed as inhibition of virus-induced cytopathogenicity by MTT assay; format: functional, organism-based; settings: Human immunodeficiency virus 1, MT4
Method in brief: (§1)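 MT-4 lymphoid cells infected with HIV-1 carrying RT K103N, Y181C or Y188L, in the presence of different drug concentrations. Viable cells counted at day 5 postinfection by MTT colorimetric assay. EC50 is the concentration that inhibits 50% of the HIV-induced cytopathic effect.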

[5] = tested on: Human immunodeficiency virus 1; test: Antiviral activity against HIV1 isolates with reverse transcriptase Y181C mutation in human MT4 cells assessed as inhibition of virus-induced cytopathogenicity by MTT assay; format: functional, organism-based; settings: Human immunodeficiency virus 1, MT4; method in brief: as §1
[6] = tested on: Human immunodeficiency virus 1; test: Antiviral activity against HIV1 isolates with reverse transcriptase Y188L mutation in human MT4 cells assessed as inhibition of virus-induced cytopathogenicity by MTT assay; format: functional, organism-based; settings: Human immunodeficiency virus 1, MT4; method in brief: as §1
[7] = tested on: Human immunodeficiency virus 1; test: Resistance index, ratio of ID50 for reverse transcriptase K103N mutant to IC50 for wild-type HIV1 sreverse transcriptase
Method in brief: (§2)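 Recombinant wt and K103N, L100I or Y181I HIV-1 RT (>95% pure), 2-4 nM. RNA-dependent DNA polymerase assay on 0.5 µg poly(rA)/oligo(dT) 10:1 (0.3 µM 3'-OH ends) with 10 µM [3H]-dTTP and 8% final DMSO. Aliquots taken every 2 min. Inhibitor range 0.2-5× ID50, fitted to a noncompetitive model. Fold resistance is mutant ID50 divided by wt ID50.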

[8] = tested on: Human immunodeficiency virus 1; test: Resistance index, ratio of ID50 for reverse transcriptase Y181I mutant to IC50 for wild-type HIV1 reverse transcriptase; method in brief: as §2
[9] = tested on: Human immunodeficiency virus 1; test: Resistance index, ratio of ID50 for reverse transcriptase L100I mutant to IC50 for wild-type HIV1 reverse transcriptase; method in brief: as §2
[10] = biological target: Human immunodeficiency virus type 1 reverse transcriptase (Human immunodeficiency virus 1) (UniProt Q72547)
[11] = tested on: Human immunodeficiency virus type 1 reverse transcriptase (Human immunodeficiency virus 1), Q72547 [K103N]
[12] = tested on: Human immunodeficiency virus type 1 reverse transcriptase (Human immunodeficiency virus 1), Q72547 [Y181I]
[13] = tested on: Human immunodeficiency virus type 1 reverse transcriptase (Human immunodeficiency virus 1), Q72547 [L100I]
[14] = tested on: Human immunodeficiency virus 1; test: Resistance index, ratio of EC50 for drug-resistant HIV1 isolate with reverse transcriptase Y181C mutation to EC50 for wild type HIV1 NL4-3; format: functional
Method in brief: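 Fold resistance is the EC50 against the K103N, Y181C or Y188L mutant strain divided by the EC50 against wt NL4-3. Each EC50 is from MT-4 cells infected in the presence of different drug concentrations, with viability read by MTT at day 5 postinfection.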

| Structure (SMILES) | EC50 [1] | CC50 [2] | selectivity ratio [3] | EC50 [4] | EC50 [5] | EC50 [6] | Ratio [7] | Ratio [8] | Ratio [9] | ID50 [10] | ID50 [11] | ID50 [12] | ID50 [13] | Ratio EC50 [14] |
| --- | --- | --- | --- | --- | --- | --- | --- | --- | --- | --- | --- | --- | --- | --- |
| O=C(CSc1nc(Cc2c(Cl)cccc2Cl)cc(=O)[nH]1)c1ccccc1 | 1.78 µM | > 12 µM | > 7 | > 12 µM | > 12 µM | > 12 µM | 308 | 22 | 917 | 0.012 µM | 3.7 µM | 0.26 µM | 11 µM |  |
| CC(C)Sc1nc(Cc2c(F)cccc2F)cc(=O)[nH]1 | 0.017 µM | > 84 µM | > 4940 |  |  |  |  |  |  |  |  |  |  |  |
| Cc1c(Cc2c(F)cccc2F)nc(SCc2cccnc2)[nH]c1=O | 5.9 µM | > 70 µM | > 12 |  |  |  |  |  |  |  |  |  |  |  |
| COc1ccc(C(=O)CSc2nc(Cc3c(F)cccc3Cl)cc(=O)[nH]2)cc1 | 1.55 µM | > 12 µM | > 8 | > 12 µM | > 12 µM | > 12 µM | 243 |  | 36 | 0.014 µM | 3.4 µM | > 40 µM | 0.5 µM |  |
| O=C(CSc1nc(Cc2c(F)cccc2F)cc(=O)[nH]1)c1ccc(Cl)cc1 | 9.8 µM | > 61 µM | > 6 |  |  |  |  |  |  |  |  |  |  |  |
| Cc1c(Cc2c(F)cccc2F)nc(SCc2ccccn2)[nH]c1=O | 10.1 µM | > 70 µM | > 7 |  |  |  |  |  |  |  |  |  |  |  |
| Cc1cc(C)cc(CSc2nc(Cc3c(F)cccc3F)c(C)c(=O)[nH]2)c1 | 14 µM | > 65 µM | > 5 |  |  |  |  |  |  |  |  |  |  |  |
| CC(C)c1c(Cc2c(F)cccc2Cl)nc(SCC(=O)c2ccc(F)cc2)[nH]c1=O | 0.004 µM | > 56 µM | > 14000 | > 56 µM | 0.56 µM | > 55 µM | 1670 |  |  | 0.024 µM | 40 µM | > 40 µM |  | 140 |
| O=C(CSc1nc(Cc2c(F)cccc2Cl)cc(=O)[nH]1)c1ccc(F)cc1 | 0.29 µM | > 61 µM | > 210 | > 61 µM | 13.9 µM | > 61 µM | 22 | 10 |  | 0.93 µM | 20.7 µM | 9.2 µM | > 40 µM | 48 |
| O=c1cc(Cc2c(F)cccc2F)nc(SCCCc2ccccc2)[nH]1 | 0.2 µM | 32 µM | 160 |  |  |  |  |  |  |  |  |  |  |  |
| O=c1cc(Cc2c(F)cccc2F)nc(Sc2ccccc2)[nH]1 | 1.4 µM | > 76 µM | > 54 |  |  |  |  |  |  |  |  |  |  |  |
| Cc1c(Cc2c(F)cccc2F)nc(SC(C)C)[nH]c1=O | 0.006 µM | > 77 µM | > 12800 |  |  |  |  |  |  |  |  |  |  |  |
| COc1ccc(C(=O)CSc2nc(Cc3c(F)cccc3F)c(C)c(=O)[nH]2)cc1 | 0.048 µM | > 60 µM | > 1250 | > 60 µM | 0.65 µM | > 60 µM | 87 | 4 |  | 0.26 µM | 22.7 µM | 1.17 µM | > 40 µM | 13 |
| O=c1cc(Cc2c(F)cccc2F)nc(SCc2c(F)cccc2F)[nH]1 | 1 µM | > 66 µM | > 66 |  |  |  |  |  |  |  |  |  |  |  |
| CCc1c(Cc2c(F)cccc2F)nc(SCC(=O)c2ccc(OC)cc2)[nH]c1=O | 0.009 µM | > 58 µM | > 6440 | > 58 µM | 0.25 µM | > 58 µM | 110 | 19 |  | 0.031 µM | 3.41 µM | 0.58 µM | > 40 µM | 28 |
| O=C(CSc1nc(Cc2c(F)cccc2F)cc(=O)[nH]1)c1ccc([N+](=O)[O-])cc1 | 8.4 µM | 22 µM | > 3 |  |  |  |  |  |  |  |  |  |  |  |
